# From ChEMBL document CHEMBL1144937, “A specific mechanism of nonspecific inhibition” (J Med Chem, 2003)
# pIC50: −log10 of the molar value.
# Tests used:
# [1] = target: T1, Beta-lactamase (Escherichia coli K-12, UniProt P00811); assay: Inhibitory activity against Amp C beta-Lactamase
# [2] = target: Beta-lactamase (Escherichia coli K-12) (UniProt P00811); assay: Percentage inhibition against beta-Lactamase in the absence of detergent Triton X-100 was determined at a concentration of 20 uM
# Procedure, shortened: (§1)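 AmpC β-lactamase (expressed and purified from E. coli) assayed in 50 mM KPi, pH 7.0, at room temperature. Enzyme and inhibitor were preincubated for 5 min before the nitrocefin substrate (200 μM) was added, and hydrolysis was followed kinetically. For the detergent lines, Triton X-100, made fresh daily as a 1% (v/v) stock in 50 mM KPi, was used at a final 0.01%.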
# [3] = target: Beta-lactamase (Escherichia coli K-12) (UniProt P00811); assay: Percentage inhibition against beta-Lactamase in the presence of detergent 0.01% Triton X-100 was determined at a concentration of 20 uM; procedure, shortened: as §1
# [4] = target: Beta-lactamase (Escherichia coli K-12) (UniProt P00811); conditions: 30 uM
# [5] = target: Beta-lactamase (Escherichia coli K-12) (UniProt P00811); assay: Percentage inhibition of Beta-lactamase at KPi (Potassium Phosphate) stock concentration of 5.9 uM
# Procedure, shortened: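 Compound dissolved directly in 50 mM KPi with no DMSO, stock level set by UV–vis spectra correlated with DMSO-diluted solutions. Tested against AmpC β-lactamase in 50 mM KPi, pH 7.0, room temperature, with 5 min enzyme–inhibitor preincubation. Value reported as percent inhibition.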
# [6] = target: Beta-lactamase (Escherichia coli K-12) (UniProt P00811); assay: Percentage inhibition against beta-Lactamase in the presence of detergent 0.01% Triton X-100 was determined at a concentration of 25 uM
# Procedure, shortened: (§2)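 AmpC β-lactamase (E. coli-expressed, purified) assayed in 50 mM KPi, pH 7.0, at room temperature. Enzyme and inhibitor preincubated 5 min before substrate addition. Inhibitors were typically diluted from 10 mM DMSO stocks into KPi. Where present, Triton X-100 was at 0.01% final, from a 1% (v/v) stock in 50 mM KPi freshly prepared daily.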
# [7] = target: Beta-lactamase (Escherichia coli K-12) (UniProt P00811); assay: Percentage inhibition against beta-Lactamase in the absence of detergent Triton X-100 was determined at a concentration of 25 uM; procedure, shortened: as §2
# [8] = target: T1, Beta-lactamase; assay: Inhibitory activity against Beta-lactamase from DMSO stock was determined
# [9] = target: Beta-lactamase (Escherichia coli K-12) (UniProt P00811); assay: Percentage inhibition against beta-Lactamase in the presence of detergent 0.01% Triton X-100 was determined at a concentration of 5 uM; procedure, shortened: as §2
# [10] = target: Beta-lactamase (Escherichia coli K-12) (UniProt P00811); assay: Percentage inhibition against beta-Lactamase in the absence of detergent Triton X-100 was determined at a concentration of 5 uM; procedure, shortened: as §2
# [11] = target: Beta-lactamase (Escherichia coli K-12) (UniProt P00811); assay: Percentage inhibition against beta-Lactamase in the presence of detergent 0.01% Triton X-100 was determined at a concentration of 0.6 uM; procedure, shortened: as §1
# [12] = target: Beta-lactamase (Escherichia coli K-12) (UniProt P00811); assay: Percentage inhibition against beta-Lactamase in the absence of detergent Triton X-100 was determined at a concentration of 0.6 uM; procedure, shortened: as §1
# T1 sequence (P00811 whole entry): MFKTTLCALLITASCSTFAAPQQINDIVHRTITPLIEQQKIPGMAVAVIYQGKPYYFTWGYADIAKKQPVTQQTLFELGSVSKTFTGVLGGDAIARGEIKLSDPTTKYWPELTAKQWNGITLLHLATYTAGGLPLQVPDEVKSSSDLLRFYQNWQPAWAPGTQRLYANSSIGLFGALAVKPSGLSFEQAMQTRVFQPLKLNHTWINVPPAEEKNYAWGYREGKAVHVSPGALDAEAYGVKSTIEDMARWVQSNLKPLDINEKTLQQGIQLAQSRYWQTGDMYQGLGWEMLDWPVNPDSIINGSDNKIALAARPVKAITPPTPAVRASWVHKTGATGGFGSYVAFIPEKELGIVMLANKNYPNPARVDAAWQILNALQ
# Sequence of Beta-lactamase (Escherichia coli K-12) (P00811 whole entry): as above
structure (smiles),measurement,setting,value
O=C1NCc2c1c1c3ccccc3[nH]c1c1[nH]c3ccccc3c21 [STAUROSPORINONE],pIC50,[1],5.10
same,inhibition,[2],80%
same,inhibition,[3],17%
Clc1ccc(CSC(Cn2ccnc2)c2ccc(Cl)cc2Cl)cc1 (configuration not stated) [SULCONAZOLE],pIC50,[1],4.85
O=S(=O)(O)c1cc(O)c(/N=N/c2ccc3ccccc3c2O)c2ccccc12,inhibition,[4],68%
Oc1ccc(/N=N/c2ccc(Br)cc2)cc1,inhibition,[2],91%
same,inhibition,[3],10%
O=c1c(O)c(-c2ccc(O)c(O)c2)oc2cc(O)cc(O)c12,inhibition,[5],43%
same,inhibition,[6],25%
same,inhibition,[7],68%
COC(=O)C1=C(C)NC(C)=C(C(=O)OCCN(C)Cc2ccccc2)C1c1cccc([N+](=O)[O-])c1 (configuration not stated) [NICARDIPINE],pIC50,[8],4.70
same,pIC50,[1],4.70
CC(=O)c1c(O)c(C)c(O)c(Cc2c(O)c3c(c(C(=O)/C=C/c4ccccc4)c2O)OC(C)(C)C=C3)c1O [ROTTLERIN],inhibition,[9],5%
same,inhibition,[10],90%
same,pIC50,[1],5.92
OB(O)c1cc2ccccc2s1,inhibition,[11],86%
same,inhibition,[12],87%
